# DAGLB inh – diacylglycerol lipase beta (human) inhibition | inhibition, % at 5.17 µM | HEK293T DAGLB membrane lysate, EnzChek fluorogenic substrate | AID 504411 | Q8NCG7 | 340,000 tested, 0.059% active; in the data active = inhibition above about 34%;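 also: 0% = enzyme with vehicle and 100% = wells lacking enzyme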
# MIN6 prolif – induces beta-cell replication in MIN6 cells; MIN6 cells proliferation, ATPlite luminescence, 48 h; cells starved in 0.2% serum; 100% = growth in 10% serum; proliferation, % at 10 µM; 330,000 tested, 0.29% active; AID 2380;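 active = compounds whose signal lies at least 3.5 SD above the mean of all wells on their plate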;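 also: 0% = DMSO-treated cells in low-serum medium and 100% = 10% serum control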
# MT1-MMP act inh – MT1-MMP (human) activation inhibition; P50281; HT1080 RFP-PRO-GFP cells, GFP/RFP ratio fluorescence, overnight; percent of plate control window, DMSO zero; GFP/RFP ratio change, % at 20 µM; 360,000 tested, 0.061% active;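 active = GFP/RFP ratio change of at least 30% with cell ATP level not reduced by more than half and red fluorescence within 50% of control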
#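 Compound: 20 µM single dose, 1% DMSO / System: HT1080 RFP-PRO-GFP cells / Controls: DMSO and RFP-L50D-GFP cell wells / Read-out basis: GFP/RFP fluorescence ratio / Schedule: overnight compound exposure at 37 °C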
# MsrA inhibitor – inhibits bovine methionine sulfoxide reductase A | purified bovine MsrA, absorbance read-out | inhibition, % at 15.5 µM | 360,000 tested, 0.75% active | AID 651718;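 also: 0% = vehicle wells with enzyme and 100% = reference inhibitor wells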
# bovine MsrA act – activators of bovine methionine sulfoxide reductase A | purified bovine MsrA, absorbance read-out | activation, % at 10.6 µM | 360,000 tested, 0.3% active; in the data active = activation above about 7.5%;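 also: 0% = vehicle and 100% = reference activator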
# SKN-1 block – C. elegans SKN-1 inhibition; inhibition, % at 21.8 µM; 360,000 tested, 0.49% active; C. elegans VP596 Pgst-4::GFP/RFP ratio, acrylamide-induced, 24 h;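 active = interference check ratio from 0.5 to 1.5 plus GFP to RFP signal ratio inhibition reaching or exceeding a fixed threshold, cut at about 30% in these data, passing the limit was not always enough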
# MsrA inh confirm – bovine MsrA inhibition, confirmed. 2,300 tested, 41% active. AID 651822. inhibition, % at 15.5 µM. shares compounds with MsrA inhibitor. purified bovine MsrA, absorbance read-out;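 also: coupled to thioredoxin reductase with NADPH and selenocystamine and DMSO as substrate; 0% = vehicle only and 100% = full effect of reference inhibitor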
# Active calls of the source: *; nt = no result given. Most compounds without a hit are left out; they make up all but 1.8% or so of the library. Rule as the data show it, unless noted: active = inhibition above about 4.5%; inactive = the rest.
SMILES,DAGLB inh,MIN6 prolif,MT1-MMP act inh,MsrA inhibitor,bovine MsrA act,SKN-1 block,MsrA inh confirm
O=C(O)CSc1nc2sc3c(c2c(=O)n1-c1ccccc1)CCC3,3,1,7,5.0*,-5,0,1
CCC(CC)=NNc1ccc([N+](=O)[O-])cc1[N+](=O)[O-],-2,-2,-1,0,-12,4,nt
COc1ccc(-n2c(=O)[nH]cc(C(=O)Nc3ccc4c(c3)OCCO4)c2=O)cc1,0,-3,-1,0,-1,11,nt
COCCN1Cc2cc(C(=O)OC)c3c(c2C1=O)c1cc(OC)ccc1n3S(=O)(=O)c1ccc(F)cc1,nt,nt,nt,0,nt,nt,nt
Cc1ccc(N=Cc2c(O)[nH]c3ccccc23)c([N+](=O)[O-])c1,11,-3,21,0,-4,-7,nt
O=c1cc(-c2ccc(O)cc2)oc2ccccc12,-3,-1,2,3,-4,9,nt
Cc1nc(N2CCOCC2)sc1C=O,0,-3,-1,6.6*,-7,8,4
CSc1ccc(C=NNc2ccc(S(=O)(=O)Nc3ccccc3C(=O)O)cc2[N+](=O)[O-])cc1,11,-6,26,0,-2,12,nt
COc1cc(CNC(C)(C)CO)cc(Br)c1OCc1ccc(Cl)cc1Cl,2,-7,-9,-1,-3,33,nt
Cc1[nH]c(C(=O)N/N=C/c2ccc(N(C)C)cc2)c(C)c1C(=O)N/N=C/c1ccc(N(C)C)cc1,4,0,-4,7.5*,-11,-1,5.2*
Cc1cc(N/N=C/c2ccco2)c2ccccc2n1,1,0,3,1,-3,7,nt
Cc1ccc(C(=O)OCC(=O)Nc2cc(C(C)(C)C)nn2-c2ccccc2)c(O)c1,-9,-5,6,0,-7,10,nt
CC(=O)Nc1ccc(/C=N/NC(=S)NC(C)C)cc1,2,-1,5,8.9*,-1,10,4
O=C(Nc1nc(-c2cccs2)cs1)c1ccc(Cl)s1,-11,-8,-23,2,-6,30,nt
COC(=O)C1=C(C)N(C)C(=NCc2cccc(C(F)(F)F)c2)NC1c1ccc(Cl)cc1 (stereo not drawn),nt,nt,nt,-1,nt,nt,nt
COC(=O)c1c(SCC(=O)Nc2ccc(C)c(C)c2)nc(=O)[nH]c1C,3,-1,-1,-1,-1,-4,nt
COc1ccc(/C=C2\SC(=O)N(CC(=O)NN3CCN(C)CC3)C2=O)cc1OC,1,0,13,4.9*,-4,0,3
CC(=O)c1ccc(-c2ccc(C(=O)NC3CC(C)(C)NC(C)(C)C3)o2)cc1,1,-1,-3,5.4*,-4,4,5.3*
CC(=O)N1CCCN(Cc2cn(-c3cc(C)ccc3C)nc2-c2ccccc2)CC1,0,1,-2,5.0*,3,-5,0
Cc1cc(C(=O)N/N=C/C=C/c2ccc([N+](=O)[O-])cc2)n[nH]1,-2,-1,-1,7.6*,-12,-10,7.9*
O=c1[nH]c(/C=C/c2ccc([N+](=O)[O-])cc2)c([N+](=O)[O-])c(=O)[nH]1,9,-1,-4,5.4*,-6,0,5.6*
CN(Cc1ccccc1)C1=CC(=[N+]2CCCC2)CC(C)(C)C1,-1,-6,-17,5.5*,-5,-1,3
Cc1cc(C)nc(NC(=O)c2cnc3sccn3c2=O)n1,-3,-3,1,5.5*,-5,-11,4.7*
CS(=O)(=O)c1ccc2nc(NC(=O)c3ccccc3)sc2c1,1,-5,3,1,0,8,nt
O=C(NCCN1C(=O)S/C(=C\c2ccc(OC(F)F)cc2)C1=O)c1cnccn1,-1,0,-4,5.1*,-7,-2,2
COc1ccc(-n2c(SCC(N)=O)nc3sc4c(c3c2=O)CCN(C)C4)cc1,1,-1,-5,6.1*,-3,-10,2
COc1ccc(C2=Nn3c(nnc3-c3ccccc3Cl)SC2)cc1OCC1CC1,-1,-6,1,2,-3,20,nt
COc1ccc(/C=N/Nc2ccc(C(=O)O)cc2)c(OC)c1OC,-1,-2,7,5.8*,-6,-6,5.5*
O=C(NNC(=O)C1CCN(S(=O)(=O)c2ccc(Cl)cc2)CC1)c1ccccc1O,1,-4,-1,1,-1,0,nt
O=C(O)c1cccc(NC2=C(n3nnc4ccccc43)C(=O)c3ccccc3C2=O)c1,0,-2,5,32*,0,5,28*

# Assay outcomes: PubChem BioAssay, several laboratories
